Compound activity deposited in PubChem BioAssay by several laboratories.
CHOP inhibitor – inhibitors of CHOP induction in ER stress response. CHO-K1 CHOP-promoter luciferase, tunicamycin-induced, 15-18 h. inhibition, % at 10 µM. hit rate 3.8% among 220,000. AID 2732;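 active = compounds that reduced the stress-induced luciferase reporter signal by more than about 70% of percent inhibition, limit read from the data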
Gli-Sufu antag – Gli-Sufu pathway antagonism; Sufu-KO-LIGHT fibroblasts, Gli luciferase reporter luminescence; inhibition, % at 5 µM; hit rate 0.74% among 340,000;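 active = inhibition above about 55%, limit read from the data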
697 NFkB inh – lowers PMA/ionomycin-induced NF-kB signal in 697 B cells | 697 B-cell NF-kB luciferase reporter, 16 h | inhibition, % at 4 µM | hit rate 0.33% among 330,000; in the data active = inhibition above about 35%
Jurkat NFkB inh – inhibitors of the PMA/ionomycin-induced NF-kB reporter in Jurkat cells; hit rate 0.53% among 330,000; AID 435003; inhibition, % at 4 µM; PMA/ionomycin-induced NF-kB luciferase reporter, luminescence; in the data active = inhibition above about 50%
CHOP UPR activ – activators of apoptotic arm of unfolded protein response (CHOP); CHO-CHOP luciferase reporter, UPR activation, luminescence; percent of tunicamycin response over DMSO baseline; activation, % at 10 µM; hit rate 0.34% among 330,000; AID 449763;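 active = at 10 µM dose, activation of 40% or more, normalized to positive control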
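Evaluation: % reporter activation, DMSO baseline versus tunicamycin full activation; System: CHO-CHOP luciferase reporter cell line; Input: 500 cells/well; Incubation: 6 h compound treatment, 37 °C; Measured by: Steady-Glo luciferase luminescence; Dosing: one dose, 10 µM in 0.5% DMSO; Buffer or medium: F12 medium, 10% FBS; Benchmarks: positive tunicamycin 10 µg/mL, negative DMSO alone.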
UPR XBP1 act – adaptive UPR (XBP1) activation. CHO-XBP1 luciferase reporter, IRE1-XBP1 UPR activation, luminescence; percent of tunicamycin response, DMSO as zero. activation, % at 20 µM. hit rate 0.33% among 330,000. AID 463104;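 active = versus positive control, 20 µM dose yields 30% or more activation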
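Assay system: CHO-XBP1 luciferase reporter cells; Schedule: 6 h treatment, 37 °C; Detection: glow luminescence from Steady-Glo reagent; Benchmarks: high control tunicamycin 10 µg/mL final, low control DMSO vehicle only.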
Each line names hits and unclear results; the compound was inactive in the other large screens. An excerpt weighted towards active compounds, which were near 3.9% of everything screened.

CCCCCCc1nc2c(=O)[nH]c3ccccc3c2o1	none
COc1ccc(N(C(=O)Cn2nnc(-c3ccc(Cl)cc3)n2)C(C(=O)NCC2CCCO2)c2ccc(C)cc2)cc1 (centres undefined)	none
COc1ccc(/C=N/NC(=O)c2ccoc2C)cc1COc1c(C)cccc1C	CHOP inhibitor 88
CCOC(=O)N1CCN(CC(=O)Nc2ccc(Oc3ccccc3)cc2)CC1	CHOP inhibitor 82
O=C1OC(c2ccccc2)C2(CCCC2)C(=O)C12CCCC2 (centres undefined)	none
COc1ccc(S(=O)(=O)N[C@@H](CSCc2ccccc2)C(=O)O)cc1	none (no result: CHOP inhibitor)
COc1ccc(Cl)cc1NC(=O)CN(C)C1CCCCC1	CHOP inhibitor 76
CCNc1nc(N2CCOCC2)nc(N(c2ccccc2)c2ccccc2)n1	CHOP inhibitor 72
CCN(CC)C(=O)c1nc[nH]c1C(=O)O[C@@H](C)c1ccccc1	none (no result: CHOP inhibitor)
Cc1ccc(C(=O)Nc2ccccc2C(=O)NCc2ccccc2)cc1	CHOP inhibitor 80.2
CC(C)CC(NC(=O)C(CC(C)C)NC(=O)OC(C)(C)C)C(N)=O (centres undefined)	none
Cc1ccc(NCc2nnc(SCC(N)=O)o2)c(C)c1	none
Cc1ccc(C(=O)CSc2nnc(CNc3ccc(C)cc3C)o2)cc1	CHOP inhibitor 72
COc1ccc(-c2cn[nH]c2-c2ccc(O)cc2O)cc1OC	none (no result: CHOP inhibitor)
C=CCn1c(SCc2nc3ccccc3c(=O)[nH]2)nnc1-c1cc2cc(Cl)ccc2o1	CHOP inhibitor 83
CC(=O)c1sc(N/N=C\c2cccc(Br)c2)nc1C	CHOP inhibitor 81
O=[N+]([O-])c1ccc(/C=N/Nc2nc(-c3ccccc3)c3cc(Br)ccc3n2)o1	CHOP inhibitor 82.4
CCCCc1cc(=O)oc2cc(C)cc(OCC(=O)N[C@@H](CSCc3ccccc3)C(=O)O)c12	none (no result: CHOP inhibitor)
CC(=O)n1cc(N(C(=O)CCl)c2ccc(Cl)cc2)c2ccccc21	CHOP inhibitor 107
CCc1ccc(-c2csc(NC(=O)C3CC(=O)N(c4ccc5c(c4)OCCO5)C3)n2)cc1 (centres undefined)	CHOP inhibitor 85
Cc1cccc(C)c1NC(=O)NCc1ccco1	none
COC(=O)Nc1ccc(S(=O)(=O)N2CCCc3cccc(O)c32)cc1	none
O=C(Cc1ccccc1)NC(=S)Nc1cc(C(F)(F)F)ccc1Cl	CHOP inhibitor 95
CC1CCCN(C(=O)CCNC(=O)Cn2cnc3ccccc3c2=O)C1 (centres undefined)	none (no result: CHOP inhibitor)
Cc1ccccc1-c1nc(CS(=O)(=O)CC(=O)Nc2cc(F)ccc2F)c(C)o1	CHOP inhibitor 78
CC(NC(=O)c1cc(S(=O)(=O)N2CCCC2)ccc1Cl)c1ccccn1 (centres undefined)	none (no result: CHOP inhibitor)
Cc1[nH]n(-c2ccc(Br)cc2)c(=O)c1C=Nc1ccc(S(=O)(=O)Nc2nccs2)cc1	CHOP inhibitor 91
Cc1ccc(S(=O)(=O)N2CCN(C(=O)c3cc(C4CC4)nc4c3cnn4C(C)C)CC2)cc1	none (no result: CHOP inhibitor)
Cc1ccc(CNC(=O)c2ccc(-n3cccc3)cc2)cc1	none (no result: 697 NFkB inh, Jurkat NFkB inh, CHOP UPR activ, UPR XBP1 act)
COC(=O)C(CCSC)NS(=O)(=O)c1ccc(Cl)cc1 (centres undefined)	none
O=[N+]([O-])c1ccc(Oc2ccc(S(=O)(=O)Nc3ccccc3)cc2)cc1	CHOP inhibitor 71
O=C(NCCS(=O)(=O)N1CCN(c2ccc(F)cc2)CC1)C12CC3CC(CC(C3)C1)C2	none (no result: CHOP inhibitor)
C[C@H](O)[C@@H]1C(=O)N2CCc3ccc(-c4ccccc4)cc3[C@@H]2C[C@@H]1N(C)C(=O)c1ccc(C#N)cc1	none (no result: CHOP inhibitor, 697 NFkB inh, Jurkat NFkB inh, CHOP UPR activ, UPR XBP1 act)
Cc1ccc2nc(-c3ccc(NC(=O)CSc4nc(N)cc(=O)[nH]4)cc3)sc2c1	CHOP inhibitor 73
CC(NC(=O)C(=O)N/N=C\c1ccc([N+](=O)[O-])cc1)c1ccccc1 (centres undefined)	CHOP inhibitor 84
Cc1csc(NC(=O)c2cc3c(s2)-c2ccccc2OC3)n1	CHOP inhibitor 81
Cc1cc(C)nc(NS(=O)(=O)c2ccc(NC(=O)C3COc4ccccc4O3)cc2)n1 (centres undefined)	none
COc1ccc(C)c2sc(N(CCN(C)C)C(=O)/C=C/c3cccs3)nc12	none (no result: CHOP inhibitor)
Cc1ccc(S(=O)(=O)Nc2ccc(-c3nc4ccc(C)cc4s3)cc2)cc1	CHOP inhibitor 87 (no result: Gli-Sufu antag)
O=[N+]([O-])c1ccc(Oc2ccc(F)cc2)c2ccncc12	CHOP inhibitor 77.0
Cc1ccc2nc(-c3ccc(NC(=S)NC(=O)CC(C)C)cc3)sc2c1	CHOP inhibitor 96
CN(CC(=O)N(C)CC(=O)Nc1c(Cl)cccc1Cl)Cc1ccc(Br)s1	none (no result: CHOP inhibitor)
O=C(CCn1c(=O)[nH]c2ccccc2c1=O)N1CCN(c2cccc(C(F)(F)F)c2)CC1	none
COCC(=O)N[C@@H]1c2ccccc2CC[C@@H]1OCc1ccccc1	none (no result: CHOP inhibitor, Jurkat NFkB inh)
COC(=O)c1cn(NC(=O)CCC2CCCC2)c(=O)c2ccccc12	none
O=[N+]([O-])c1cc(CN2CCOCC2)c2cccnc2c1O	none (no result: 697 NFkB inh, Jurkat NFkB inh, CHOP UPR activ, UPR XBP1 act)
CC(/C=N/NC(=O)c1cc(C(C)(C)C)[nH]n1)=C\c1ccccc1	CHOP inhibitor 76
O=C(NN=Cc1cc(Br)c(O)c(Br)c1)c1ccccc1NS(=O)(=O)c1cccs1	none (no result: CHOP inhibitor)
Cc1cccc(OCCCC(=O)Nc2ccc(Br)cc2)c1	CHOP inhibitor 84
O=C(Cc1cc(=O)oc2cc(O)ccc12)NC(Cc1ccc(Cl)cc1)C(=O)O (centres undefined)	none (no result: CHOP inhibitor)
CCc1nn(C(CC)C(=O)NCc2cccc(OC)c2OC)c(=O)c2cc3occc3n12 (centres undefined)	none (no result: CHOP inhibitor)
O=c1cnnc(N/N=C/c2ccccn2)[nH]1	Gli-Sufu antag 74
CC1CC(C)(C)CC2(C1)NC(=O)N(CC(=O)N(C)Cc1nc3ccccc3c(=O)[nH]1)C2=O (centres undefined)	none (no result: CHOP inhibitor)
N#CCS(=O)(=O)c1ccccc1	none (no result: CHOP inhibitor)
Cc1nc(N2CCN(C)CC2)c2sc(=S)n(C)c2n1	CHOP inhibitor 74
COc1ccc(-n2nc3cc(N)c(Br)cc3n2)cc1	none (no result: CHOP inhibitor)
CC(C)(C)OC(=O)C[C@H]1C/C=C\C[C@@H](CC(=O)N[C@@H](CO)Cc2ccccc2)C(=O)N2CCC[C@@H]2COC1=O	none (no result: CHOP inhibitor)
Cc1cccc(C)c1-n1c(C)cc(/C=N\Nc2ccc([N+](=O)[O-])cn2)c1C	none
COc1cccc(C(=O)NN2c3ccccc3CCc3ccccc32)c1	CHOP inhibitor 92 (no result: 697 NFkB inh, Jurkat NFkB inh, CHOP UPR activ, UPR XBP1 act)
CC(C)(C)NC(=O)NC(=O)CSc1ncc(C(F)(F)F)cc1Cl	CHOP inhibitor 74
CO/N=C(\c1nonc1N)N1CCN(c2ccc([N+](=O)[O-])cc2Cl)CC1	CHOP inhibitor 72.9
C(=N\Nc1nc2ccccc2[nH]1)/c1ccccn1	CHOP inhibitor 85 (no result: 697 NFkB inh, Jurkat NFkB inh, CHOP UPR activ, UPR XBP1 act)
